Converted amounts (≈) assume the structure as drawn. The source made the active and inactive calls. The calls are words filed in the database; no cut-off is given here.
How the values were obtained:
Staphylococcus aureus [1] = experiment: Antibacterial activity against Staphylococcus aureus ATCC 13709 after 24 hrs by microdilution method; format: functional; details: ATCC 13709, 24 h
Summary of the method: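 Broth microdilution MIC per CLSI M7-A7 against S. aureus ATCC 13709.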

[2] = Stability in phosphate buffer saline assessed as amount of parent drug released from cattle bone meal powder over 24 hrs; format: ADME
Summary of the method: (§1)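 Washed bone-powder-bound prodrug was resuspended in PBS or 50% (v/v in PBS) human or rat serum and kept 24 h at 37 °C. The supernatant was extracted with 5 volumes of methanol, centrifuged, dried, redissolved in PBS and read by fluorescence. Release was derived from the difference between bound prodrug and regenerated drug. Identity was checked by CLSI MIC.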

Bone = experiment: Binding affinity to bone assessed as drug level bound to cattle bone meal powder by fluorescence assay; format: tissue-based; set-up: concentration or dose not given beside the values; details: Bos taurus; Bone element
Summary of the method: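 Drug or prodrug was suspended with bone meal powder in PBS and held 1 h at 37 °C to bind, then centrifuged. The pellet was washed three times with PBS, and all supernatants were read by fluorescence (ex/em 280/465 nm). Bound fraction was taken as […] prodrug relative to total input.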

Serum [3] = experiment: Stability in 50% human serum assessed as amount of parent drug released from cattle bone meal powder over 24 hrs; format: ADME, cell-free; summary of the method: as §1
Serum [4] = experiment: Stability in 50% rat serum assessed as amount of parent drug released from cattle bone meal powder over 24 hrs; format: ADME, cell-free; summary of the method: as §1
Staphylococcus aureus [5] = experiment: Protective effect against Staphylococcus aureus ATCC 13709-induced bone infection in CD rat at 17.3 mg/kg, iv administered as single dose 2 days before bacterial challenge; format: functional, organism-based; set-up: dose 17.3 mg/kg
Summary of the method: (§2)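 Female CD rats (57–70 days, n = 5/group) received a single IV bolus in 0.9% saline before infection. Under isoflurane, tibiae were injected with 0.05 ml 5% sodium morrhuate, then S. aureus ATCC 13709 (ca. 5 × 10⁵ CFU/rat). At 24 h, tibiae were milled and cultured quantitatively. Read-out was log CFU/g bone (mean, SD; detection limit 2 log), compared by Dunnett or Kruskal–Wallis.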

Staphylococcus aureus [6] = experiment: Protective effect against Staphylococcus aureus ATCC 13709-induced bone infection in CD rat at 10 mg/kg, iv administered as single dose 24 hrs after bacterial challenge; format: functional, organism-based; set-up: dose 10 mg/kg
Staphylococcus aureus [7] = experiment: Protective effect against Staphylococcus aureus ATCC 13709-induced bone infection in CD rat at 10 mg/kg, iv administered as single dose 2 days before bacterial challenge; format: functional, organism-based; set-up: dose 10 mg/kg; summary of the method: as §2
Staphylococcus aureus [8] = experiment: Protective effect against Staphylococcus aureus ATCC 13709-induced bone infection in CD rat at 10 mg/kg, iv administered as single dose
Staphylococcus aureus [9] = experiment: Protective effect against Staphylococcus aureus ATCC 13709-induced bone infection in CD rat at 15.8 mg/kg, iv administered as single dose 2 days before bacterial challenge; format: functional, organism-based; set-up: dose 15.8 mg/kg; summary of the method: as §2

MIC (Staphylococcus aureus [1]) [µg/mL] | Activity [2] [%] | Activity (Bone) [%] | Activity (Serum [3]) [%] | Activity (Serum [4]) [%] | SMILES | Activity (Staphylococcus aureus [5]) | Activity (Staphylococcus aureus [6]) | Activity (Staphylococcus aureus [7]) | Activity (Staphylococcus aureus [8]) | Activity (Staphylococcus aureus [9])
> 4 | 0.3 | 99 | 0.5 | 0.4 | COc1c(N2C[C@@H]3CCCN[C@@H]3C2)c(F)cc2c(=O)c(C(=O)SCC(=O)NC(P(=O)(O)O)P(=O)(O)O)cn(C3CC3)c12 |  |  |  |  | 
> 4 | 0.2 | 92.8 | 0.4 | 0.4 | COc1c(N2CCNC(C)C2)c(F)cc2c(=O)c(C(=O)OCC(=O)NCCCC[C@@H](NC(=O)COC(=O)c3cn(C4CC4)c4c(OC)c(N5CCNC(C)C5)c(F)cc4c3=O)C(=O)NC(P(=O)(O)O)P(=O)(O)O)cn(C3CC3)c12 (some centres undefined) |  |  |  |  | 
> 4 | 2.7 | 91 | 1.6 | 1.3 | COc1c(N2CCNC(C)C2)c(F)cc2c(=O)c(C(=O)OCC(=O)NC(P(=O)(O)O)P(=O)(O)O)cn(C3CC3)c12 (centres undefined) | Active |  |  |  | 
> 4 | 0.2 | 79.2 | 0.1 | 0.1 | COc1c(N2CCNC(C)C2)c(F)cc2c(=O)c(C(=O)Oc3ccc(C(P(=O)(O)O)P(=O)(O)O)cc3)cn(C3CC3)c12 (centres undefined) |  |  |  |  | 
> 4 | 0.01 | 92.7 |  |  | COc1c(N2C[C@@H]3CCCN[C@@H]3C2)c(F)cc2c(=O)c(C(=O)OCCCCC(P(=O)(O)O)P(=O)(O)O)cn(C3CC3)c12 |  |  |  |  | 
> 4 | 1.1 | 90.4 | 0.6 | 0.9 | COc1c(N2CCNC(C)C2)c(F)cc2c(=O)c(C(=O)OCC(=O)N(C)C(P(=O)(O)O)P(=O)(O)O)cn(C3CC3)c12 (centres undefined) |  |  |  |  | 
> 4 |  | 93.8 |  |  | COc1c(N2C[C@@H]3CCCN[C@@H]3C2)c(F)cc2c(=O)c(C(=O)OCCCC(P(=O)(O)O)P(=O)(O)O)cn(C3CC3)c12 |  |  |  |  | 
> 4 | 0.04 | 99.9 | 0.1 | 0.1 | COc1c(N2C[C@@H]3CCCN[C@@H]3C2)c(F)cc2c(=O)c(C(=O)SCCCC(P(=O)(O)O)P(=O)(O)O)cn(C3CC3)c12 |  |  |  |  | 
> 4 | 0.5 | 88.9 | 0.7 | 0.6 | COc1c(N2CCNC(C)C2)c(F)cc2c(=O)c(C(=O)OCC(=O)Nc3ccc(CC(P(=O)(O)O)P(=O)(O)O)cc3)cn(C3CC3)c12 (centres undefined) |  |  |  |  | 
> 4 | 0.3 | 97.3 | 0.8 | 0.7 | COc1c(N2C[C@@H]3CCCN[C@@H]3C2)c(F)cc2c(=O)c(C(=O)OCC(=O)N(C)C(P(=O)(O)O)P(=O)(O)O)cn(C3CC3)c12 |  |  |  |  | 
> 4 | 0.1 | 98.7 | 0.1 | 0.1 | COc1c(N2CCNC(C)C2)c(F)cc2c(=O)c(C(=O)SCCCC(P(=O)(O)O)P(=O)(O)O)cn(C3CC3)c12 (centres undefined) |  |  |  |  | 
> 4 | 1.2 | 98.7 | 1.4 | 1.4 | COc1c(N2C[C@@H]3CCCN[C@@H]3C2)c(F)cc2c(=O)c(C(=O)OCC(=O)NC(P(=O)(O)O)P(=O)(O)O)cn(C3CC3)c12 |  |  |  |  | Active
> 4 | 0.6 | 97.2 | 1.2 | 1.3 | COc1c(N2C[C@@H]3CCCN[C@@H]3C2)c(F)cc2c(=O)c(C(=O)OCC(=O)Nc3ccc(CC(P(=O)(O)O)P(=O)(O)O)cc3)cn(C3CC3)c12 |  |  |  |  | 

SMILES | MIC (Staphylococcus aureus [1]) [µg/mL] | Activity [2] [%] | Activity (Bone) [%] | Activity (Serum [3]) [%] | Activity (Serum [4]) [%] | Activity (Staphylococcus aureus [5]) | Activity (Staphylococcus aureus [6]) | Activity (Staphylococcus aureus [7]) | Activity (Staphylococcus aureus [8]) | Activity (Staphylococcus aureus [9])
COc1c(N2C[C@@H]3CCCN[C@@H]3C2)c(F)cc2c(=O)c(C(=O)O)cn(C3CC3)c12 [MOXIFLOXACIN] | 0.03 (≈ 0.0747 µM) |  |  |  |  |  | inactive | inactive | inactive | 
COc1c(N2CCNC(C)C2)c(F)cc2c(=O)c(C(=O)O)cn(C3CC3)c12 (centres undefined) [GATIFLOXACIN] | 0.06 (≈ 0.16 µM) |  |  |  |  |  |  | inactive | inactive | 

Reference: ChEMBL document CHEMBL1142457, “Bisphosphonated fluoroquinolone esters as osteotropic prodrugs for the prevention of osteomyelitis” (Bioorg Med Chem, 2008)
